# Only some compounds are listed: those with a hit (about 1.5% of all), similar ones and a draw of the others.
# Calpain2 inh: inhibitors of pig calpain II, primary screen, biochemical, fluorogenic peptide substrate, 1536-well; actives 0.37% (n = 220,000); AID 1236, 2008; inhibition, % at 16 µM; purified calpain II, 30 min;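 active means inhibition above about 50%, limit read from the data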
# Pf gametocyte: late stage P. falciparum gametocyte viability inhibitors, primary screen, ATP luminescence, HTS; P. falciparum stage V gametocytes, 24 h; inhibition, % at 10.9 µM; actives 0.065% (n = 150,000); AID 743093, 2013;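 active means inhibition above the mean plus 3 SD of compounds within the control limits, set per campaign, cut at about 38% in these data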;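 further: 0% = DMSO wells and 100% = medium only without gametocytes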
# Wee1 degr inh: Wee1 degradation inhibitors, primary screen, cell-based, HeLa, Wee1K328M-luciferase, luminescence. HeLa Luc-Wee1K328M stability; 100% = proteasome inhibitor MG132 effect. actives 1.2% (n = 220,000). reporter increase, % at 5 µM;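 active means activation above the mean of all tested compounds plus 3 SD, set per screening run, cut at about 8.8% in these data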;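 further: cells exposed to compound for 20 h before luminescence read; 0% = DMSO alone and 100% = MG132 at 30 µM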
# Target sequence (P30291 whole entry K328M): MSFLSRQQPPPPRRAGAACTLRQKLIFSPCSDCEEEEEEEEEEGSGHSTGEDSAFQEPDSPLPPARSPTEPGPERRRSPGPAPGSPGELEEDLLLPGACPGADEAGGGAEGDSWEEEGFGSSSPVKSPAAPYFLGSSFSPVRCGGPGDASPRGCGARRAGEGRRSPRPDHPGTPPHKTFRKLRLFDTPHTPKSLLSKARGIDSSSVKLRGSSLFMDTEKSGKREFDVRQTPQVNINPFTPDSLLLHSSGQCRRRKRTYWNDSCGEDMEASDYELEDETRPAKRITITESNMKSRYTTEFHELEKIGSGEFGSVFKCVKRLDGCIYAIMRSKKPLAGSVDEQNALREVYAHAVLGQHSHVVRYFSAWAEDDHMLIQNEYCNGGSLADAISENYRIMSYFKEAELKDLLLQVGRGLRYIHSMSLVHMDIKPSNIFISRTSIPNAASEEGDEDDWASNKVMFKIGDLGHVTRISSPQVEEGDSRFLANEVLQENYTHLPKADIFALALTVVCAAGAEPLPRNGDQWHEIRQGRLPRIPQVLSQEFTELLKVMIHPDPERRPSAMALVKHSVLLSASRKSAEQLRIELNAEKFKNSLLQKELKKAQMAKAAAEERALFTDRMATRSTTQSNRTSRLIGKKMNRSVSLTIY
# MDM2 E3 inh: MDM2-luciferase reporter signal enhancers, primary screen, MDM2 E3 ligase inhibitor project, cell-based, luminescence, 1536-well; cell-based MDM2 ubiquitination luciferase reporter, 2 h; 0 = plate control, 100 = twice control, blank-subtracted; signal enhancement, % at 5 µM; actives 0.11% (n = 210,000); AID 1230, 2008;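 active means signal enhancement of 30% or more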;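 further: luminescence tracks abundance of the self-degrading MDM2-luciferase fusion protein; higher signal means inhibition of MDM2 E3 ligase activity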
#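 System: stable MDM2–luciferase fusion reporter cells / Input: 2000 cells seeded into each well / Schedule: 4 h settle plus 2 h compound, 37 °C / Compound: single-point 5 µM / Buffer or medium: cells held in DMEM / Benchmarks: control and blank well means / Evaluation: percent signal gain over controls, blank-subtracted / Measured by: luciferase luminescence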
# Hsp70 activator: Hsp70 transcriptional activators, primary screen, cell-based, HeLa, Hsp70 promoter luciferase, luminescence, 10 µM | actives 0.04% (n = 200,000) | HeLa Hsp70 promoter luciferase reporter; scaled: vehicle 0, proteasome-inhibitor control 100% | activation, % at 10 µM;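 active means activation above the mean across all tested compounds plus 3 SD, cutoff set per campaign, cut at about 5.5% in these data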;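 further: 100% = MG132 at 30 µM as the positive control and 0% = DMSO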
# * hit, by the source's call; · = no result given.
SMILES,Calpain2 inh,Pf gametocyte,Wee1 degr inh,MDM2 E3 inh,Hsp70 activator
COc1ccc(-c2[nH]ncc2-c2csc(C)n2)c(O)c1,-8,39*,-1,-12,0
N#Cc1nc(COc2ccc(Cl)cc2Cl)oc1N1CCN(c2ccccc2)CC1,-26,·,1,-8,0
O=C1/C(=C/N(C(=O)c2ccco2)c2ccc(Cl)cc2)Sc2ccccc21,1,·,9.4*,-55,0
CC(=O)OC[C@H]1O[C@H](CCO/N=C(\C)CCN2CCCc3nc(C)c(C)cc32)C=C[C@@H]1OC(C)=O,-251,·,9.6*,·,0
Cc1cc(-c2ccccc2)c(C#N)c(SCC(N)=O)n1,-14,10,9.7*,-16,1
COc1ccc(-c2cc(C(=O)NC(Cc3cc4ccccc4[nH]3)C(=O)O)c(C)o2)cc1OC (stereo not given),52*,4,5,-12,0
O=C(CC1S/C(=N/N=C/c2c[nH]c3ccc(OCc4ccccc4)cc23)NC1=O)Nc1ccccc1 (stereo not given),15,2,8.9*,4,0
Cc1ccc2nc(N(CCCN(C)C)C(=O)c3ccco3)sc2c1,-16,-8,10*,-5,0
COCc1nnc(NC(=O)c2ccc(NC(C)=O)cc2)s1,-13,26,0,·,0
O=C(N/N=C/c1cccc(OC(=O)N2CCOCC2)c1)c1cccs1,24,6,9.1*,·,0
O=C(O)c1cccc(COc2ccccc2Cl)c1,5,·,·,-98,·
CSc1nccc(Oc2ccccc2Cl)n1,·,-19,·,·,·
N/C(=N\OC(=O)c1ccc(=O)n(Cc2ccccc2)c1)c1ccccn1,-8,·,-5,-20,0
COc1ccc(C(C)=O)c2c(O)cccc12,68*,·,-2,0,0
Cc1cc(O)ccc1NC(=O)Cc1cccc2ccccc12,·,6,·,·,·
CCCCNCc1ccc(OCc2ccc(Cl)nc2)c(OC)c1,-6,-23,3,-12,·
COc1cc(OC)cc(C(=O)Nc2ccc3c(c2)COC3=O)c1,60*,·,1,4,1
Cc1cc(CNC(=O)C2(C(F)(F)F)C/C(=C\Cc3ccccc3)CCCO2)nn1C (stereo not given),·,11,·,·,·
O=C1NCCN1C(=O)C12CC3CC(CC(C3)C1)C2,-29,-9,9.1*,-17,0
N#Cc1c(Cl)cccc1Oc1ccc(S(=O)(=O)Nc2ccccc2)cc1,51*,-4,-3,-5,·
Cn1c(NCc2ccccc2)nc2c1c(=O)n(Cc1ccccc1)c(=O)n2C,62*,-32,2,-3,0
Cn1c(NC(=O)/C=C/c2c(F)cccc2Cl)cc(=O)n(C)c1=O,-35,4,-2,6,0
Cc1ccc2nc3c(cc(C(=O)NCC4CCCO4)n3C)c(=O)n2c1 (stereo not given),-440,·,0,-9,-1
Cc1c(C(=O)NCc2cccnc2)sc2nc(-c3ccc(F)cc3)cn12,78*,·,-2,-3,0
CCC(Oc1ccccc1)C(=O)NCc1ccc(S(N)(=O)=O)cc1 (stereo not given),-6,61*,4,6,0
SMILES,Calpain2 inh,Pf gametocyte,Wee1 degr inh,MDM2 E3 inh,Hsp70 activator
CN1C(=O)CC(Sc2ccccc2C(=O)O)C1=O (stereo not given),6,·,10*,-5,0
c1ccc(CSCc2cn3ccccc3n2)cc1,10,13,1,-11,0
CCN(C(=O)COC(=O)c1cn(-c2ccccc2)nc1-c1ccccc1)C1CCS(=O)(=O)C1 (stereo not given),-27,4,2,1,0
BrC(=C\c1ccccc1)/C=N/N1CCN(Cc2ccccc2)CC1,10,12,-2,-2,0
CN(C)C(=O)c1c2c(nc3ccccc13)-c1ccccc1CC2,-3,·,8.9*,-5,0
CCOC(=O)[C@H]1[C@H]2COc3ccccc3[C@@H]2N2C(=O)c3c(C)cc(C)cc3NC(=O)[C@@]12C,·,-1,·,·,·
O=C(CCSc1ccccc1)NC(=O)COC(=O)C1CCCCC1,60*,-12,7,-6,0
O=C(c1ccccc1F)N1CCCC(C(=O)N2CCc3ccccc3C2)C1 (stereo not given),2,-14,-1,-7,·
CC(=O)N[C@@H](C)c1nc2ccccc2n1CCCN1CCN(c2nc(-c3ccc(C)cc3)cs2)CC1,·,2,·,·,·
COc1ccc(OC)c(NS(=O)(=O)c2ccc(Cl)s2)c1,-8,·,0,12,0
O=C(O)c1cccnc1SCC(=O)C12CC3CC(CC(C3)C1)C2,7,12,6,-12,·
CCOC(=O)N1CCN(C(=O)Cn2cc3c(n2)CCCC3)CC1,26,·,11*,-16,0
Cc1nc(-c2ccccc2OC(F)(F)F)[nH]c(=O)c1Cl,9,-23,9.2*,-3,·
CC(C)COP(=O)(OCC(C)C)C(Nc1ccccc1)c1ccc2c(c1)OCO2 (stereo not given),51*,11,0,4,0
COc1cccc(OC)c1C(=O)Nc1cc(Cl)ccc1N1CCOCC1,-2,·,-2,-2,0
O=C(N[C@H]1C/C=C\C[C@@H](CC(=O)N(CCO)Cc2ccccc2)C(=O)NC[C@H](c2ccccc2)OC1=O)OCC1c2ccccc2-c2ccccc21,·,0,·,·,·
S=c1[nH]nc(COc2ccccc2)n1C1CCCCC1,34,-20,-2,2,0
Cc1ccc(Oc2cc(NN3CCCCC3)c([N+](=O)[O-])cc2[N+](=O)[O-])c(Cl)c1,·,-52,·,·,·
COCCNC(=O)C12CC3CC(C1)CC(c1ccccc1)(C3)C2,16,-1,11*,-11,0
Cc1ccc(Nc2nc(-c3ccc(S(=O)(=O)N4CCOCC4)cc3)cs2)cc1Cl,60*,·,1,-10,0
COc1ccc(C(C)NC(=O)Cc2cccs2)cc1 (stereo not given),·,-18,·,·,·
CCCCCCn1c2c(c(=N)c3c1CCC3)CCC2,-5,·,0,-20,0
Cc1nn(C)c(C)c1NC(=O)c1ccnn1C,-14,1,2,-3,0
S=C(Nc1ccc(Cl)cc1Cl)NC1CCN(Cc2ccccc2)CC1,-12,-3,-1,-6,0
CN(C)/C=C/C(=O)c1ccc(Cl)cc1,6,-3,11*,2,0
SMILES,Calpain2 inh,Pf gametocyte,Wee1 degr inh,MDM2 E3 inh,Hsp70 activator
CN(C1CCS(=O)(=O)C1)S(=O)(=O)c1ccccc1 (stereo not given),-20,38*,0,-3,0
C1CCN(c2nc3nonc3nc2N2CCCCC2)CC1,-26,·,10*,-17,0
CC(C)Cn1c(N)c(C(=O)COC(=O)c2ccc(F)cc2)c(=O)n(C)c1=O,53*,-35,0,1,0
COc1ccc(N2C(=O)C(=O)/C(=C(/O)c3ccc(C)cc3)C2c2cccnc2)cc1 (stereo not given),7,12,10*,-11,0
CC(C)CNC(=S)NC(=O)c1ccc(F)cc1,10,2,9.1*,0,0
Cc1[nH]n(-c2ccc(Cl)c(Cl)c2)c(=O)c1CCO,-23,-23,-1,-14,0
CC(=O)NS(=O)(=O)c1ccc(NC(=O)c2ccc3c(c2)OCO3)cc1,·,14,·,·,·
O=c1nc(SCc2ccccc2Cl)nc(-c2ccc(Cl)cc2)[nH]1,50*,6,-4,-2,·

# Assay outcomes (PubChem BioAssay)
